Source: PubChem (several laboratories)
Only some compounds are listed: those with a hit (about 1.7% of all), similar ones and a draw of the others.
CAL PDZ FP-1 = inhibitors of human CAL PDZ peptide binding | purified CAL PDZ, TMR-peptide fluorescence polarization, 1 h | 0.92% of 300,000 active | inhibition, % at 24.9 µM | Q9HD26;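 active = mean inhibition of at least 30% with at least half of replicates also reaching 30%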;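 also: 0% = DMSO neutral control and 100% = excess unlabeled competitor peptide PRC23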
C-LANA FP = blocks KSHV LANA C-terminal domain binding to DNA; inhibition, % at 9 µM; AID 504423; 0.078% of 340,000 active; MBP-C-LANA/FAM-LBS DNA binding, fluorescence polarization;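 active = highest replicate inhibition at or above 60% at 9 µM, even if other replicates fall short; inactive = all replicates below 60% inhibition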;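 also: 0% = neutral control wells and 100% = 4 µM acridine orange control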
Keap1-Nrf2 PPI = Keap1-Nrf2 (human) interaction inhibition. Keap1 Kelch-Nrf2 peptide fluorescence polarization, 1536-well. Q14145. inhibition, % at 9.4 µM. 0.15% of 340,000 active; in the data active = inhibition above about 12%;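 also: human Keap1 Kelch domain with fluorescein labeled Nrf2 9mer peptide probe; 0% = neutral control wells and 100% = peptide positive control; higher means more block of Keap1 binding to Nrf2 peptide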
A3G deaminase = blocks human APOBEC3G single-stranded DNA deamination. inhibition, % at 20 µM. Q9HC16. recombinant A3G, ssDNA deamination FAM/TAMRA fluorescence. 0.28% of 330,000 active. AID 493012;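 active = inhibition of at least 40% at 20 µM, with no more than 30% in the related APOBEC3A deaminase screen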;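 also: plate controls were DMSO wells with A3G for no effect and wells lacking A3G enzyme for full effect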
Target sequence (Q9HC16 whole entry, looked up): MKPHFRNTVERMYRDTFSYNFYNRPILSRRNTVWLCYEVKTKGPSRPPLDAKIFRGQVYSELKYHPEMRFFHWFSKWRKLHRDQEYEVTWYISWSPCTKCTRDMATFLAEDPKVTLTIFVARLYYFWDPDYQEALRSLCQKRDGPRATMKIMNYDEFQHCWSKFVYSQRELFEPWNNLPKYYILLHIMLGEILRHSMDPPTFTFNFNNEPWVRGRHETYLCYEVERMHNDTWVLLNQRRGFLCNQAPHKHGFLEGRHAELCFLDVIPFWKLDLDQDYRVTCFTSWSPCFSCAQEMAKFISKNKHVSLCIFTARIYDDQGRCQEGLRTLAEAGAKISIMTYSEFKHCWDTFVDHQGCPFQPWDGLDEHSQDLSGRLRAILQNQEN
CAL PDZ FP-2 = inhibitors of human CAL PDZ peptide binding; Q9HD26; purified CAL PDZ, TMR-peptide fluorescence polarization, 1 h; inhibition, % at 20 µM; 0.02% of 330,000 active; AID 504414;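 active = highest replicate inhibition of at least 40%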;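 also: plate controls were DMSO neutral control wells for no effect and unlabeled competitor peptide control wells for full effect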
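Material: tagged CAL PDZ domain; buffer or medium: 25 mM sodium phosphate pH 7.4, 150 mM NaCl, TCEP, IgG, Thesit; compound dosing: single point, 20 µM; schedule: 1 h incubation at room temperature before polarization reading; measured by: FP readout, S and P plane fluorescence; read-out basis: percent inhibition from loss of millipolarization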
APOBEC3A inh = inhibitors of human APOBEC3A DNA deaminase; recombinant A3A, FAM/TAMRA ssDNA deamination fluorescence; inhibition, % at 20 µM; 0.41% of 330,000 active;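 active = at least 40% inhibition at 20 µM here, with at most 30% in a related deaminase screen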;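 also: plate controls were A3A with DMSO for no effect and wells lacking A3A enzyme for full effect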
Target sequence (P31941 whole entry, looked up): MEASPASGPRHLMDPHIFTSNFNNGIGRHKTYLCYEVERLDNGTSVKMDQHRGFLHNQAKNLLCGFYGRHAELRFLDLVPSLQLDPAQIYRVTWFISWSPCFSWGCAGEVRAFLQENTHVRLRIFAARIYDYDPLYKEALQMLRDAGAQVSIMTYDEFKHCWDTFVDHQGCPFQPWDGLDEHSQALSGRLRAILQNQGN
Active calls of the source: *; / = not tested or not shown.

SMILES | CAL PDZ FP-1 | C-LANA FP | Keap1-Nrf2 PPI | A3G deaminase | CAL PDZ FP-2 | APOBEC3A inh
CC(NC(=O)COC(=O)c1cc(NS(=O)(=O)c2ccc(Cl)c([N+](=O)[O-])c2)ccc1O)C1CC2CCC1C2 (centres undefined) | -0.1 | 1.9 | 1.4 | 2.5 | -0.1 | 5.0
COc1cccc(-c2ccnc3[nH]n(-c4ccccc4)c(=O)c23)c1 | 67.1* | 1.0 | 0.5 | -1.6 | -1.3 | -6.1
Cc1occc1C(=O)N/N=C/C=C\c1ccccc1[N+](=O)[O-] | 1.0 | 1.7 | -0.8 | -5.2 | -0.2 | 0.1
COc1ccc(CN2CCNC(=O)C2CC(=O)N2CCCO2)c(OC)c1 (centres undefined) | 2.6 | 1.8 | -3.8 | -8.1 | -1.1 | -3.9
Cc1cccc(NC(=O)Nc2ccc(Cl)cc2)n1 | 40.3* | 4.2 | -0.5 | 4.2 | -0.9 | -1.9
O=C1OC[C@H]2CCCN2C(=O)[C@@H](CC(=O)N(CCO)Cc2ccccc2)C/C=C\CC[C@H]1Cc1ccc(F)cc1 | -1.8 | -0.9 | -3.2 | -7.4 | -1.7 | -2.4
CC1(C)N=C(N)N=C(N)N1CCCCc1ccccc1 | 2.8 | -0.2 | 5.4 | / | -0.2 | /
O=P(O)(OCc1ccccc1)OCc1ccccc1 | 1.4 | 0.3 | -3.4 | -13.0 | 0.1 | -4.0
COc1cc(/C=N/n2c(-c3cc(C)[nH]n3)n[nH]c2=S)ccc1O | 0.4 | -1.3 | -5.9 | 35.4 | 0.0 | -6.1
COC(=O)C1=C(C)N(C2CCCCC2)C(=O)/C1=C\c1cccs1 | -0.4 | 0.2 | -6.9 | -6.2 | -0.4 | 3.2
Cc1ccc(CN(C)C(=O)C2CCC(=O)N(C3CCCCCC3)C2)cc1 (centres undefined) | 39.3* | 2.0 | -4.9 | 2.1 | -0.3 | -0.2
Cc1c(C(=O)N2CCOCC2)c(S(=O)(=O)Nc2cccc(F)c2)c(C)n1C | -3.3 | 0.7 | -6.6 | 3.6 | -0.1 | 1.0
c1ccc(CCn2nnnc2CN2CCCc3ccccc32)cc1 | -0.5 | -0.8 | 1.9 | -5.1 | / | -3.1
c1cc(C2OCCN2CC2COC3(CCCC3)O2)ccn1 (centres undefined) | 0.7 | 0.3 | -5.7 | -4.6 | -0.4 | -1.7
COc1ccc(NC(=O)CCC(=O)c2ccc(F)cc2)cc1 | -5.6 | 3.2 | -5.0 | / | -2.8 | /
CN(Cc1ccccc1Br)C(=O)CN1C(=O)NC2(CCCCCC2)C1=O | 39.0* | -1.5 | 0.2 | -3.0 | -0.4 | -0.9
CC1(C)NC(=O)N(CC(=O)Nc2ccc(-n3cnnn3)cc2)C1=O | -9.4 | 0.3 | 3.1 | -3.2 | 0.0 | 12.9
O=C(Nc1ccc(Cl)cc1)NN1CCCCCC1 | -5.4 | 1.0 | 2.1 | / | -1.1 | /
O=C(CSc1nnc(-c2cccnc2)n1-c1ccccc1)N1CCN(c2ccc(F)cc2)CC1 | -5.2 | -0.8 | -2.8 | -5.8 | -1.7 | -2.0
CC(C)C[C@H](NC(=O)C1CC(=O)N(c2ccc3c(c2)OCCO3)C1)C(=O)N1CCCCC1 (some centres undefined) | 8.5 | -1.2 | -2.2 | -3.8 | -1.1 | -4.3
C/C(=N\O)C1CC(CC(=O)O)C1(C)C (centres undefined) | 42.8* | 0.8 | -3.5 | / | 7.9 | /
Nc1nc(-c2ccc(Cl)cc2)nn1C(=O)c1ccco1 | -0.6 | -1.4 | -0.2 | -2.0 | 0.2 | 0.5
O=C(c1ccc2nc[nH]c2c1)N1CCc2ccccc2C1 | 53.5* | 2.5 | -0.2 | -4.8 | -1.2 | 5.8
CCCCn1c(N)c(N(CCOC)C(=O)c2cnc(C)cn2)c(=O)[nH]c1=O | 37.7* | 1.7 | 2.0 | -11.9 | -1.6 | 22.6
CC(=O)C1=NOC(CNC(=O)c2c(-c3ccccc3Cl)noc2C)C1 (centres undefined) | 44.8* | 0.0 | -2.9 | -1.2 | -0.5 | -3.5
SMILES | CAL PDZ FP-1 | C-LANA FP | Keap1-Nrf2 PPI | A3G deaminase | CAL PDZ FP-2 | APOBEC3A inh
COc1ccc(S(=O)(=O)N/N=C(/C)c2cccc(NC(=O)c3ccccc3Cl)c2)cc1 | 43.0* | 1.4 | -10.7 | 0.8 | -1.2 | -1.5
O=C(NCc1nc2ccccc2[nH]1)C1=C[C@@H](c2ccccc2)C[C@@H](OCCCCO)O1 | -2.6 | -1.7 | -7.9 | -14.3 | -0.2 | -1.8
O=C(Nc1cccnc1)c1ccc(-c2ccc(Cl)cc2)o1 | -1.4 | 0.0 | -7.2 | 5.0 | -0.9 | 2.7
COc1ccc(/C=N/NC(=O)C2C(C=C(Cl)Cl)C2(C)C)c(OC)c1 (centres undefined) | 2.3 | 1.2 | 0.9 | -0.9 | -1.1 | 3.3
O=C1CN(C(=O)c2ccccc2[N+](=O)[O-])C(c2ccccc2)c2cc(Br)ccc2N1 (centres undefined) | / | 1.5 | -2.0 | -6.0 | 0.4 | -1.6
COc1ccccc1Nc1nc(N)nc(CSc2ncccn2)n1 | 69.5* | -1.8 | -4.7 | 0.5 | -1.0 | -2.2
CN(Cc1ccccc1)C(=O)CN1C(=O)NC2(CCCC2)C1=O | -1.0 | 0.3 | -2.0 | -9.5 | -1.0 | -4.9
CC(Cc1cccnc1)NC(=O)c1ccccc1OC1CCN(S(C)(=O)=O)CC1 (centres undefined) | 31.0* | -0.8 | -8.6 | -2.7 | -1.9 | -2.2
Cc1nnc(SCC(=O)Nc2nccs2)s1 | 79.1* | 1.0 | -1.5 | -3.1 | 0.6 | 3.4
Oc1[nH]c2ccccc2c1N=Nc1nncc2ccccc12 | 51.8* | -1.8 | 7.3 | -4.8 | -0.1 | -0.4
CCN(CC(=O)NCc1cccs1)C(=O)c1ccc(Cl)c(Cl)c1 | 3.1 | -0.3 | -2.0 | -6.0 | 0.4 | -5.6
O=C(Cn1[nH]c(=O)c2ccccc2c1=O)OCC(=O)N1CCCc2ccccc21 | 69.3* | 1.1 | 1.0 | -3.0 | -2.2 | 0.8
O=C1NC2(CCCCCC2)C(=O)N1Cc1ccccc1Br | 48.0* | -1.6 | -1.8 | -6.1 | -0.5 | -3.8
COCCCNC(=S)N/N=C/c1ccc(OC)c(Br)c1 | 54.1* | -0.9 | -8.5 | -4.1 | -0.9 | -4.4
COc1cccc(N=Nc2c(N)[nH]n3c(=O)cc(-c4ccccc4)nc23)c1 | 63.4* | -0.9 | 1.0 | -3.7 | -0.8 | -0.1
CC1CC(C)C(=NNC(N)=O)C(C(O)CC2CCC(=O)NC2=O)C1 (centres undefined) | 50.7* | 0.4 | -7.6 | / | 0.9 | /
Cc1ccc([N+](=O)[O-])c(OCCN2CCc3ccccc3C2)c1 | -0.6 | 0.6 | -4.2 | -8.4 | -0.5 | -6.4
COc1ccccc1-n1cc(-c2ccc([N+](=O)[O-])cc2)[nH]c1=S | 62.7* | -0.1 | -1.7 | -6.5 | 0.8 | 3.3
Cc1ccc(S(=O)(=O)N(C)CC(=O)NCCCn2nc(C)cc2C)cc1 | 62.4* | 0.4 | -0.3 | -0.6 | 1.2 | 1.6
Cc1cc(-c2ccccc2)nc2[nH]n(-c3ccccc3)c(=O)c12 | -1.3 | -2.2 | 4.0 | -4.3 | -2.9 | 1.6
CNS(=O)(=O)c1cccc(C(=O)OCC(=O)c2ccc3c(c2)OCCO3)c1 | 45.2* | -0.6 | 2.9 | -2.6 | -1.4 | 5.4
O=C(NC1CCCCC1)C1CCN(c2nccs2)CC1 | 33.5* | -1.8 | -5.9 | -3.9 | -2.0 | -1.5
CN(C(=O)c1cc(S(=O)(=O)N2CCc3ccccc32)cn1C)C1CCCCC1 | 7.1 | 0.5 | -5.7 | -10.1 | -0.3 | -2.0
